# ERAP1 inh: human ERAP1 aminopeptidase inhibitors, primary screen, biochemical, single point, plate reader; Endoplasmic reticulum aminopeptidase 1 (Homo sapiens), Q9NZ08; recombinant ERAP1, Leu-AMC fluorescence, 60 min; inhibition, % at 10.7 µM; 340,000 tested, 0.15% active; AID 652197, 2013;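 active = mean replicate inhibition of at least 30%, or all replicates individually reaching that 30% level; inactive = mean below 30% and not every replicate reaching it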;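 note: 0% = neutral control wells and 100% = L-leucinethiol positive control wells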
# Target sequence (Q9NZ08 whole entry, looked up): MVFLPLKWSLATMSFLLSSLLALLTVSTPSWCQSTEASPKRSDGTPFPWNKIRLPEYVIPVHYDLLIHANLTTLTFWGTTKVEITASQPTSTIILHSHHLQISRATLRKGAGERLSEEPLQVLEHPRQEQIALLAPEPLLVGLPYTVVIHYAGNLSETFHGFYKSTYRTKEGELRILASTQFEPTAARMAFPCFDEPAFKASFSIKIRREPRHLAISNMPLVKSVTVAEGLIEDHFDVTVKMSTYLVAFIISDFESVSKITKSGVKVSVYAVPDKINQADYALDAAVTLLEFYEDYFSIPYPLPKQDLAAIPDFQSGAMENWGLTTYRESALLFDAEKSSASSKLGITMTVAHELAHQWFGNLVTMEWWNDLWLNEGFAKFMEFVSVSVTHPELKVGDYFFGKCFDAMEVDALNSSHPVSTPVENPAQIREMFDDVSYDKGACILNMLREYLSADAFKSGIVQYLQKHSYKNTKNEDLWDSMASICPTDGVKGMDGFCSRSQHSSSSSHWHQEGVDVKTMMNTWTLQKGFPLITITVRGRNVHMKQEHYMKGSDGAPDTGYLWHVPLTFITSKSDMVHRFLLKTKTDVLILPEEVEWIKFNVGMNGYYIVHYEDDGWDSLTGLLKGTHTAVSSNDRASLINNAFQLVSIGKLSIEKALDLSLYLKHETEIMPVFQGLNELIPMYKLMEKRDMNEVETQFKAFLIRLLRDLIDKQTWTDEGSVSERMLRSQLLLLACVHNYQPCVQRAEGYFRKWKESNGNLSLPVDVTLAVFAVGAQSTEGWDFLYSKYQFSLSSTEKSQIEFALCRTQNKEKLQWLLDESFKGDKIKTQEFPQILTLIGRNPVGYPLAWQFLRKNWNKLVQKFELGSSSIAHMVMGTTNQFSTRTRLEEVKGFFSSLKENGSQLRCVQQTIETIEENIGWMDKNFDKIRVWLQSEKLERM
# esBAF inh: Bmi1 luciferase reporter increase in mESCs, primary screen, esBAF inhibitor project, mouse ES cells, Bmi1 luciferase knock-in, single point | 24 h; 100% = twice the neutral-well signal | reporter increase, % at 12.5 µM | 350,000 tested, 2% active | AID 602393, 2012; in the data active = activation above about 40%; inconclusive = no clear call, values can overlap the other calls;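 note: 0% = median of the plate's neutral control wells and 100% = double that signal; a rise in the Bmi1 reporter signal indicates esBAF inhibition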
# MITF TRPM1 HTS: activators of MITF-driven TRPM1 promoter reporter, primary screen, cell-based, SK-MEL-5, luciferase, single point. SK-MEL-5 TRPM1-promoter luciferase, 24 h; % of positive control, neutral wells = 0. activation, % at 12.5 µM. 300,000 tested, 0.75% active. AID 588334, 2011;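 active = mean activation of at least 80% with every replicate also reaching 80%; inconclusive = mean reaches 80% but some replicate falls short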;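 note: 0% = neutral control wells and 100% = parthenolide positive control wells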
# Cneo AK release: Cryptococcus neoformans cell lysis inducers, primary screen, AK release luminescence, single concentration. C. neoformans lysis, adenylate kinase release luminescence, 4 h; normalised: neutral wells 0, clomiphene wells 100. lysis activity, % at 15 µM. 360,000 tested, 0.2% active;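 active = mean lysis activity across replicates of at least 80%, whatever share of replicates individually reach that level; inactive = mean lysis activity below 80%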
#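 Test system: log-phase Cryptococcus neoformans yeast cells; Quantity: yeast cell density of 5 × 10^6 cells/mL; Buffer or medium: YPD; Doses: single compound concentration per well; Timing: 4 h at 37 °C static, read 1 h later; Measured by: AK luminescence; Read-out basis: lysis from increased AK signal; Control set: Clomiphene as positive control.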
# HIV Env fusion: inhibitors of HIV-1 Env-driven cell-cell fusion, primary screen, HeLa-JRFL effector, CEM21 target cells, luciferase; inhibition, % at 12.3 µM; 360,000 tested, 1.1% active; AID 651610, 2012;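 active = mean replicate inhibition score of at least 50 and every replicate individually at or above 50; inconclusive = only one of the two criteria met; inactive = mean below 50 and not all replicates reaching 50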;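 note: 0% = plate neutral controls and 100% = maraviroc near 300 nM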
# Wnt act: Wnt/beta-catenin pathway activators, primary screen, cell-based, plate reader, single point | Wnt/beta-catenin reporter cell assay, activator | AID 743398, 2014 | 300,000 tested, 1.2% active | activation, % at 9.35 µM; in the data active = activation above about 30%, passing the limit was not always enough; inconclusive = no clear call, values can overlap the other calls;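 note: 0% = neutral control wells and 100% = positive control wells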
# Ring1 derepress: Ring1 mRNA increase in mouse ESCs, confirmation, esBAF inhibitor project, cell-based, mouse ESC, RT-qPCR, cherry-pick; AID 743176, 2013; shares compounds with esBAF inh; 550 tested, under 10 active; mouse ESC E14, Ring1 mRNA RT-qPCR fold change; fold change at 33 µM;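 active = Ring1 gene expression raised more than 2-fold over untreated cells in both replicates at either tested dose; inconclusive = only one replicate above 2-fold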;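 note: Ring1 transcript normalised to actin housekeeping signal by TaqMan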
# Fgf4 repress: Fgf4 mRNA decrease in mouse ESCs, confirmation, esBAF inhibitor project, cell-based, mouse ESC, RT-qPCR, cherry-pick; shares compounds with esBAF inh; Fgf4 expression fold change at 33 µM; 550 tested, 4% active; mouse ESC E14, Fgf4 mRNA qPCR fold change; active compounds read low;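 active = Fgf4 expression under 0.8 fold of control in both repeat measurements at one or both tested doses; inconclusive = under 0.8 fold in just a single repeat measurement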;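 note: Fgf4 transcript normalised to actin in duplex TaqMan qPCR; cells exposed to compound for 24 h before lysis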
# Bmi1 derepress: esBAF inhibition via Bmi1 de-repression, confirmation, cell-based, RT-qPCR, mouse ESC, single point, cherry-pick. shares compounds with esBAF inh. mouse ESE14 ES cells, Bmi1 mRNA qPCR fold; active compounds read high. 550 tested, under 10 active. fold change at 33 µM;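 active = Bmi1 expression fold change above 6 at either tested concentration, seen in replicate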;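 note: higher fold means more Bmi1 de-repression and stronger esBAF inhibition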
# A549 cytotox: A549 cell cytotoxicity, cytotoxicity control, plate reader, single point, cherry-pick | shares compounds with esBAF inh | cell viability change % (negative = cytotoxic), % at 25 µM, hits read low | 550 tested, under 10 active | AID 743188, 2013; call rule not given here
# HepG2 tox SP: HepG2 cell cytotoxicity, cytotoxicity control, plate reader, single point, cherry-pick | 550 tested, 4% active | shares compounds with esBAF inh | activity change, negative = inhibition, % at 25 µM | active compounds read low; in the data active = activity change below about -50%
# HEK293 tox SP: HEK293 cell cytotoxicity, cytotoxicity control, plate reader, single point, cherry-pick | shares compounds with esBAF inh | activity change, negative = inhibition, % at 25 µM, hits read low | 550 tested, 3% active; in the data active = activity change below about -38%, passing the limit was not always enough
# An asterisk follows results filed as active; ? = inconclusive; . = no result shown; [ ] = another dose, or the depositor's remark. The list is not random: actives were taken first. Their share in the collection is about 3.5%.
SMILES,ERAP1 inh,esBAF inh,MITF TRPM1 HTS,Cneo AK release,HIV Env fusion,Wnt act,Ring1 derepress,Fgf4 repress,Bmi1 derepress,A549 cytotox,HepG2 tox SP,HEK293 tox SP
O=C(c1ccc2c3n(nc2c1)-c1ccccc1CO3)N1CCCCC1,-1,5,20,-4,-73,20,.,.,.,.,.,.
O=C(Nc1ccc2ccccc2c1)c1cccc2ccccc12,1,77*,32,-1,-15,-3,1.1,0.95,1.8,-9,22,-11
O=C(Nc1ccccc1Cl)c1cc(=O)c2ccccc2o1,0,73*,.,0,-135,11,1.2,1,1.1,-5,-7,-10
C[C@@H]1CN([C@H](C)CO)C(=O)c2cc(NC(=O)Cn3cnnn3)ccc2O[C@H]1CN(C)Cc1ccc(C(F)(F)F)cc1,0,-3,.,-10,2[16.7 µM],.,.,.,.,.,.,.
O=C(Cn1c(/C=C/c2ccccc2)nc2ccccc21)Nc1ccc(F)cc1,.,80*,85*,-3,-64,16,0.99,1,1.5,7,30,3
CO[C@@H]1CN(C)C(=O)c2cc(NC(=O)c3ccc(F)cc3)ccc2OC[C@@H](C)N(C(C)=O)C[C@H]1C,2,3,.,-3,.,.,.,.,.,.,.,.
Cc1ccnc(NC(=O)c2ccc(OCc3c(C)noc3C)cc2)c1,0,70*,79,.,.,?,0.99,?,1.8,0,-29,-5
CCCN1[C@H](C(=O)NCc2cccc(OC)c2)[C@@H](CO)[C@@H]2Cn3c(ccc(C4=CCCC4)c3=O)[C@@H]21,0,-4,.,0,.,.,.,.,.,.,.,.
CSc1cccc(NC(=O)N2CCc3ccc(NC(=O)c4ccccn4)cc3C2)c1,-3,60*,72,-8,-6,21,0.93,1,1.2,-25,-18,-17
Nc1ccc2c(c1)Cc1cc(N)c(Cl)cc1-2,0,88*,32,-4,-8,-4,1.4,1,1.6,-8,-41,9
Cc1ccc(S(=O)(=O)N2CC[C@@H]3[C@H]2c2cc(C#Cc4cccc(F)c4)ccc2N[C@@H]3CO)cc1,-2,-2,.,-1,.,.,.,.,.,.,.,.
Cc1cccc(Oc2ccc(Cl)cc2N)c1,0,72*,49,-1,-15,7,1.2,1.1,1.5,-10,-11,-1
C[C@@H]1CN([C@@H](C)CO)C(=O)c2cc(NC(=O)C3CC3)ccc2O[C@H]1CN(C)C(=O)Nc1ccc2c(c1)OCO2,-2,20,.,1,-3[16.7 µM],.,.,.,.,.,.,.
CCN(CC)S(=O)(=O)c1ccc(NS(=O)(=O)c2ccc(F)cc2)cc1,.,-1,-3,1,.,.,.,.,.,.,.,.
O=[N+]([O-])c1cc(/C=N/N2CCN(c3ccccc3)CC2)ccc1Cl,0,.,64,5,.,0,.,.,.,.,.,.
COc1ccc(-c2cc3ccccc3s2)cc1[C@H]1[C@H]2C=CC[C@@H](C)[C@@H]2C(=O)N1Cc1ccccc1,1,50*,66,0,-20,37*,1.1,1,1.6,-5,35,-11
C[C@@H]1CN([C@H](C)CO)C(=O)c2cc(NC(=O)CCCCCC(=O)Nc3ccccc3N)ccc2O[C@@H]1CN(C)Cc1ccc(C(F)(F)F)cc1,-1,.,.,.,.,.,.,.,.,.,.,.
O=C(C[C@H]1CC[C@H]2[C@@H](COC[C@H](O)CN2Cc2cocn2)O1)NCc1cccc(F)c1,-3,-5,.,45,-4[16.7 µM],.,.,.,.,.,.,.
CC(=O)c1ccc2c(c1)N(Cc1ccccc1Cl)C(=O)C(C)S2 (stereo unspecified),-2,3,.,-2,-2,-1,.,.,.,.,.,.
Cc1noc(C)c1NC(=O)N(C)C[C@H]1Oc2ccc(N(C)C)cc2CC(=O)N([C@@H](C)CO)C[C@H]1C,-2,-2,.,2,-1[16.7 µM],.,.,.,.,.,.,.
COc1cccc(N2CCN(C(=O)c3ccc4nc(N5CCCCC5)sc4c3)CC2)c1,.,64*,38,5,-10,27,1.1,?,1.1,-4,8,-22
Cc1ccc(-c2ccc3c(c2)O[C@H](CN(C)Cc2ccccc2)[C@H](C)CN([C@H](C)CO)S3(=O)=O)cc1,2,-5,.,-10,18[16.7 µM],.,.,.,.,.,.,.
O=C(c1cc2ccccc2oc1=O)N(Cc1cccs1)C1CCS(=O)(=O)C1 (stereo unspecified),.,70*,78,-2,.,.,1.1,?,1.3,-7,-22,-13
CN=C1S/C(=C\c2ccc(N3CCCC3)c(F)c2)C(=O)N1C,-4,31,5,-2,-26,-4,.,.,.,.,.,.
Cc1ccc([N+](=O)[O-])cc1NC(=O)c1ccccc1,0,-7,7,1,3,-2,.,.,.,.,.,.
SMILES,ERAP1 inh,esBAF inh,MITF TRPM1 HTS,Cneo AK release,HIV Env fusion,Wnt act,Ring1 derepress,Fgf4 repress,Bmi1 derepress,A549 cytotox,HepG2 tox SP,HEK293 tox SP
CN(Cc1cccnc1)C(=O)c1cc(COc2ccc3c(c2)CCCC3)on1,4,86*,66,-1,.,23,1.3,0.95,1.6,1,-5,-41
COc1ccccc1C(=O)Nc1sc2c(c1C#N)CCC2,.,59*,14,0,.,.,0.9,0.81,1.6,1,-28,-10
C[C@@H]1CN([C@H](C)CO)C(=O)c2cc(NC(=O)CCCN(C)C)ccc2O[C@@H](C)CCCCO[C@@H]1CN(C)S(C)(=O)=O,2,1,.,1,37[16.7 µM],.,.,.,.,.,.,.
O=C(O)c1ccc(N/N=C/c2cccc3nccnc23)cc1,-6,65*,49,-3,14,23,1.2,0.85,1.8,-13,-29,6
CSc1ccccc1NC(=O)c1cc(C(C)C)on1,.,78*,.,-1,-41,.,0.95,?,1.6,-11,-31,-11
C[C@H](CO)N1C[C@H](C)[C@@H](CN(C)S(=O)(=O)c2cccs2)OCCCC[C@H](C)Oc2ccc(N(C)C)cc2C1=O,-5,4,.,5,-9[16.7 µM],.,.,.,.,.,.,.

# Assay outcomes deposited in PubChem by Broad Institute.
